Assay results from ChEMBL document CHEMBL4190234, “Design, synthesis and anticancer activity of new monastrol analogues bearing 1,3,4-oxadiazole moiety” (Eur J Med Chem, 2017).

Key:
Type in all cases: functional
MCF7 = assay: Growth inhibition of human MCF7 cells at 10 uM incubated for 48 hrs by sulforhodamine B assay relative to control; settings: MCF7, 48 h, read-out: GI
Outline: (§1)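 Single-dose screen at 10 μM final: cells in RPMI 1640, 5% FBS, 2 mM L-glutamine, plated 5,000–40,000/well, preincubated 24 h at 37°C, 5% CO2; drug 48 h; adherent cells fixed with 10% TCA, suspension cells with 16% TCA; SRB stain, absorbance 515 nm; percentage growth versus untreated control, with time-zero plates.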

T47D = assay: Growth inhibition of human T47D cells at 10 uM incubated for 48 hrs by sulforhodamine B assay relative to control; settings: read-out: GI
Outline: (§2)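 NCI single-dose screen: cells grown in RPMI 1640 with 5% FBS and 2 mM L-glutamine, plated at 5,000–40,000 cells/well and preincubated 24 h at 37 °C, 5% CO2. Compounds taken from DMSO stock and tested at final 10 µM for 48 h. Cells fixed with TCA, stained with 0.4% SRB, absorbance read at 515 nm. Percentage growth calculated against untreated controls; controls held DMSO at the same dilution.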

HCC 2998 = assay: Growth inhibition of human HCC2998 cells at 10 uM incubated for 48 hrs by sulforhodamine B assay relative to control; settings: HCC 2998, 48 h, read-out: GI; outline: as §1
SK-MEL-28 = assay: Growth inhibition of human SK-MEL-28 cells at 10 uM incubated for 48 hrs by sulforhodamine B assay relative to control; settings: SK-MEL-28, 48 h, read-out: GI; outline: as §2
HL-60(TB) = assay: Growth inhibition of human HL-60(TB) cells at 10 uM incubated for 48 hrs by sulforhodamine B assay relative to control; settings: HL-60, 48 h, read-out: GI
Outline: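 Single dose of 10 µM in the NCI ~60-line panel. Cells grown in RPMI 1640 with 5% FBS and 2 mM L-glutamine, plated and pre-incubated 24 h, then exposed 48 h at 37°C under 5% CO2. Suspension cells fixed with TCA (16% final) and stained with sulforhodamine B, A515 read. Reported as percent growth versus untreated control and as GI%.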

NCI-H23 = assay: Growth inhibition of human NCI-H23 cells at 10 uM incubated for 48 hrs by sulforhodamine B assay relative to control; settings: NCI-H23, 48 h, read-out: GI; outline: as §1
RXF 393 = assay: Growth inhibition of human RXF393 cells at 10 uM incubated for 48 hrs by sulforhodamine B assay relative to control; settings: RXF 393, 48 h, read-out: GI; outline: as §1
HOP-62 = assay: Growth inhibition of human HOP62 cells at 10 uM incubated for 48 hrs by sulforhodamine B assay relative to control; settings: HOP-62, 48 h, read-out: GI; outline: as §1
KM12 = assay: Growth inhibition of human KM12 cells at 10 uM incubated for 48 hrs by sulforhodamine B assay relative to control; settings: KM12, 48 h, read-out: GI; outline: as §1
U-251 = assay: Growth inhibition of human U251 cells at 10 uM incubated for 48 hrs by sulforhodamine B assay relative to control; settings: U-251, 48 h, read-out: GI; outline: as §2
COLO 205 = assay: Growth inhibition of human COLO205 cells at 10 uM incubated for 48 hrs by sulforhodamine B assay relative to control; settings: COLO 205, 48 h, read-out: GI; outline: as §1
SNB-19 = assay: Growth inhibition of human SNB19 cells at 10 uM incubated for 48 hrs by sulforhodamine B assay relative to control; settings: SNB-19, 48 h, read-out: GI; outline: as §2
LOX IMVI = assay: Growth inhibition of human LOXIMVI cells at 10 uM incubated for 48 hrs by sulforhodamine B assay relative to control; settings: read-out: GI; outline: as §1
SK-MEL-5 = assay: Growth inhibition of human SK-MEL-5 cells at 10 uM incubated for 48 hrs by sulforhodamine B assay relative to control; settings: SK-MEL-5, 48 h, read-out: GI; outline: as §2
MDA-MB-435 = assay: Growth inhibition of human MDA-MB-435 cells at 10 uM incubated for 48 hrs by sulforhodamine B assay relative to control; settings: MDA-MB-435, 48 h, read-out: GI; outline: as §1
NCI-H522 = assay: Growth inhibition of human NCI-H522 cells at 10 uM incubated for 48 hrs by sulforhodamine B assay relative to control; settings: NCI-H522, 48 h, read-out: GI; outline: as §1
TK-10 = assay: Growth inhibition of human TK10 cells at 10 uM incubated for 48 hrs by sulforhodamine B assay relative to control; settings: TK-10, 48 h, read-out: GI; outline: as §2
Hs-578T = assay: Growth inhibition of human Hs 578T cells at 10 uM incubated for 48 hrs by sulforhodamine B assay relative to control; settings: read-out: GI; outline: as §1
SK-OV-3 = assay: Growth inhibition of human SKOV3 cells at 10 uM incubated for 48 hrs by sulforhodamine B assay relative to control; settings: SK-OV-3, 48 h, read-out: GI; outline: as §2
DU-145 = assay: Growth inhibition of human DU145 cells at 10 uM incubated for 48 hrs by sulforhodamine B assay relative to control; settings: DU-145, 48 h, read-out: GI; outline: as §1
786-0 = assay: Growth inhibition of human 786-0 cells at 10 uM incubated for 48 hrs by sulforhodamine B assay relative to control; settings: 786-0, 48 h, read-out: GI; outline: as §1
OVCAR-3 = assay: Growth inhibition of human OVCAR3 cells at 10 uM incubated for 48 hrs by sulforhodamine B assay relative to control; settings: OVCAR-3, 48 h, read-out: GI; outline: as §1
HT-29 = assay: Growth inhibition of human HT-29 cells at 10 uM incubated for 48 hrs by sulforhodamine B assay relative to control; settings: HT-29, 48 h, read-out: GI; outline: as §1
UACC-62 = assay: Growth inhibition of human UACC62 cells at 10 uM incubated for 48 hrs by sulforhodamine B assay relative to control; settings: UACC-62, 48 h, read-out: GI; outline: as §2
OVCAR-8 = assay: Growth inhibition of human OVCAR8 cells at 10 uM incubated for 48 hrs by sulforhodamine B assay relative to control; settings: OVCAR-8, 48 h, read-out: GI; outline: as §1
CCRF-CEM = assay: Growth inhibition of human CCRF-CEM cells at 10 uM incubated for 48 hrs by sulforhodamine B assay relative to control; settings: read-out: GI; outline: as §1
BT-549 = assay: Growth inhibition of human BT549 cells at 10 uM incubated for 48 hrs by sulforhodamine B assay relative to control; settings: BT-549, 48 h, read-out: GI; outline: as §1
HCT-15 = assay: Growth inhibition of human HCT15 cells at 10 uM incubated for 48 hrs by sulforhodamine B assay relative to control; settings: HCT-15, 48 h, read-out: GI; outline: as §1
A549 = assay: Growth inhibition of human A549/ATCC cells at 10 uM incubated for 48 hrs by sulforhodamine B assay relative to control; settings: A549, 48 h, read-out: GI; outline: as §1

| Compound | inhibition of growth at 10 µM (MCF7) [%] | inhibition of growth at 10 µM (T47D) [%] | inhibition of growth at 10 µM (HCC 2998) [%] | inhibition of growth at 10 µM (HL-60(TB)) [%] | inhibition of growth at 10 µM (NCI-H23) [%] | inhibition of growth at 10 µM (RXF 393) [%] | inhibition of growth at 10 µM (HOP-62) [%] | inhibition of growth at 10 µM (KM12) [%] | inhibition of growth at 10 µM (U-251) [%] | inhibition of growth at 10 µM (COLO 205) [%] | inhibition of growth at 10 µM (SNB-19) [%] | inhibition of growth at 10 µM (LOX IMVI) [%] | inhibition of growth at 10 µM (SK-MEL-5) [%] | inhibition of growth at 10 µM (MDA-MB-435) [%] | inhibition of growth at 10 µM (NCI-H522) [%] | inhibition of growth at 10 µM (TK-10) [%] | inhibition of growth at 10 µM (Hs-578T) [%] | inhibition of growth at 10 µM (SK-OV-3) [%] | inhibition of growth at 10 µM (DU-145) [%] | inhibition of growth at 10 µM (786-0) [%] | further results |
| --- | --- | --- | --- | --- | --- | --- | --- | --- | --- | --- | --- | --- | --- | --- | --- | --- | --- | --- | --- | --- | --- |
| CCOC(=O)C1=C(C)NC(SCc2nnc(-c3ccc(C)cc3)o2)=NC1c1ccc(F)cc1 (centres undefined) | 14 | 32.6 | < 10 | 25.2 | < 10 | < 10 | < 10 | < 10 | 15.1 | < 10 | 10.1 | < 10 | 14.5 | < 10 | 22.4 | 28.4 | < 10 | < 10 | < 10 | 20.2 | inhibition of growth at 10 µM (SK-MEL-28): < 10%; inhibition of growth at 10 µM (OVCAR-3): < 10%; inhibition of growth at 10 µM (HT-29): 12.4%; inhibition of growth at 10 µM (UACC-62): 17.1%; inhibition of growth at 10 µM (OVCAR-8): 17.8%; inhibition of growth at 10 µM (CCRF-CEM): 14.1%; inhibition of growth at 10 µM (BT-549): 12.8%; inhibition of growth at 10 µM (HCT-15): 11.3%; inhibition of growth at 10 µM (A549): 17.3% |
| CC(=O)C1=C(C)NC(SCc2nnc(-c3ccc(C)cc3)o2)=NC1c1ccc(F)cc1 (centres undefined) | < 10 | 25.6 | < 10 | 19.2 | < 10 | < 10 | < 10 | < 10 | < 10 | < 10 | < 10 | < 10 | < 10 | < 10 | 14.1 | 14.4 | < 10 | < 10 | < 10 | 15.4 | inhibition of growth at 10 µM (OVCAR-3): < 10%; inhibition of growth at 10 µM (HT-29): < 10%; inhibition of growth at 10 µM (UACC-62): 15.4%; inhibition of growth at 10 µM (OVCAR-8): < 10%; inhibition of growth at 10 µM (CCRF-CEM): 11.9%; inhibition of growth at 10 µM (BT-549): 13.9%; inhibition of growth at 10 µM (HCT-15): < 10%; inhibition of growth at 10 µM (A549): < 10% |
| CCOC(=O)C1=C(C)NC(SCc2nnc(-c3ccc(Cl)cc3)o2)=NC1c1ccccc1 (centres undefined) | 18.2 | 53.8 | < 10 | 38 | < 10 | < 10 | 27.8 | 10.3 | 21.2 | 10.4 | 11.7 | 11.1 | < 10 | < 10 | 54.1 | 30.8 | < 10 | 25.6 | < 10 | 31.4 | inhibition of growth at 10 µM (SK-MEL-28): < 10%; inhibition of growth at 10 µM (OVCAR-3): < 10%; inhibition of growth at 10 µM (HT-29): 22.3%; inhibition of growth at 10 µM (UACC-62): 34.9%; inhibition of growth at 10 µM (OVCAR-8): 20.4%; inhibition of growth at 10 µM (CCRF-CEM): 12.4%; inhibition of growth at 10 µM (BT-549): 42.7%; inhibition of growth at 10 µM (HCT-15): 21.8%; inhibition of growth at 10 µM (A549): 29% |
| CCOC(=O)C1=C(C)NC(SCc2nnc(-c3ccc(Cl)cc3)o2)=NC1c1ccc(OC)cc1 (centres undefined) | < 10 | 15.2 | < 10 | < 10 | < 10 | < 10 | < 10 | < 10 | 10.1 | < 10 | 12.5 | < 10 | < 10 | < 10 | < 10 | < 10 | < 10 | < 10 | < 10 | 18.8 | inhibition of growth at 10 µM (SK-MEL-28): < 10%; inhibition of growth at 10 µM (OVCAR-3): < 10%; inhibition of growth at 10 µM (HT-29): < 10%; inhibition of growth at 10 µM (UACC-62): 15.3%; inhibition of growth at 10 µM (OVCAR-8): < 10%; inhibition of growth at 10 µM (CCRF-CEM): 12.9%; inhibition of growth at 10 µM (BT-549): 16.9%; inhibition of growth at 10 µM (HCT-15): < 10%; inhibition of growth at 10 µM (A549): 11.5% |
| CC(=O)C1=C(C)NC(SCc2nnc(-c3ccc(Cl)cc3)o2)=NC1c1ccc(Cl)cc1 (centres undefined) | 16.4 | 39.5 | < 10 | 40.3 | < 10 | < 10 | 11.6 | < 10 | 14.8 | < 10 | 16.6 | < 10 | < 10 | < 10 | 20.9 | 13.1 | < 10 | < 10 | < 10 | 12.6 | inhibition of growth at 10 µM (SK-MEL-28): < 10%; inhibition of growth at 10 µM (OVCAR-3): < 10%; inhibition of growth at 10 µM (HT-29): < 10%; inhibition of growth at 10 µM (UACC-62): 27.7%; inhibition of growth at 10 µM (OVCAR-8): 14.5%; inhibition of growth at 10 µM (CCRF-CEM): 20.9%; inhibition of growth at 10 µM (BT-549): 15.1%; inhibition of growth at 10 µM (HCT-15): 11%; inhibition of growth at 10 µM (A549): 21.4% |
